Source: ChEMBL document CHEMBL4041464, “New potent biaryl sulfate-based hepatitis C virus inhibitors” (Eur J Med Chem, 2017)
pEC50: −log10 of the molar value.

Legend:
[1] = Half life in rat at 10 mg/kg, po; assay type: ADME, organism-based; details: in vivo
[2] = tested on: Salmonella typhimurium; experiment: Mutagenicity in Salmonella typhimurium TA98 assessed as revertant colonies/plate in presence of liver S9 fraction at 1000 ug/plate by Ames test (reference value: 25 +/- 3); assay type: toxicity; details: salmonella enterica subsp. enterica serovar typhimurium
[3] = molecular target: hERG (KCNH2) (Homo sapiens, UniProt Q12809); experiment: Inhibition of human ERG at 10 uM by fluorescence polarization assay
hERG (KCNH2), sequence (Q12809 whole entry): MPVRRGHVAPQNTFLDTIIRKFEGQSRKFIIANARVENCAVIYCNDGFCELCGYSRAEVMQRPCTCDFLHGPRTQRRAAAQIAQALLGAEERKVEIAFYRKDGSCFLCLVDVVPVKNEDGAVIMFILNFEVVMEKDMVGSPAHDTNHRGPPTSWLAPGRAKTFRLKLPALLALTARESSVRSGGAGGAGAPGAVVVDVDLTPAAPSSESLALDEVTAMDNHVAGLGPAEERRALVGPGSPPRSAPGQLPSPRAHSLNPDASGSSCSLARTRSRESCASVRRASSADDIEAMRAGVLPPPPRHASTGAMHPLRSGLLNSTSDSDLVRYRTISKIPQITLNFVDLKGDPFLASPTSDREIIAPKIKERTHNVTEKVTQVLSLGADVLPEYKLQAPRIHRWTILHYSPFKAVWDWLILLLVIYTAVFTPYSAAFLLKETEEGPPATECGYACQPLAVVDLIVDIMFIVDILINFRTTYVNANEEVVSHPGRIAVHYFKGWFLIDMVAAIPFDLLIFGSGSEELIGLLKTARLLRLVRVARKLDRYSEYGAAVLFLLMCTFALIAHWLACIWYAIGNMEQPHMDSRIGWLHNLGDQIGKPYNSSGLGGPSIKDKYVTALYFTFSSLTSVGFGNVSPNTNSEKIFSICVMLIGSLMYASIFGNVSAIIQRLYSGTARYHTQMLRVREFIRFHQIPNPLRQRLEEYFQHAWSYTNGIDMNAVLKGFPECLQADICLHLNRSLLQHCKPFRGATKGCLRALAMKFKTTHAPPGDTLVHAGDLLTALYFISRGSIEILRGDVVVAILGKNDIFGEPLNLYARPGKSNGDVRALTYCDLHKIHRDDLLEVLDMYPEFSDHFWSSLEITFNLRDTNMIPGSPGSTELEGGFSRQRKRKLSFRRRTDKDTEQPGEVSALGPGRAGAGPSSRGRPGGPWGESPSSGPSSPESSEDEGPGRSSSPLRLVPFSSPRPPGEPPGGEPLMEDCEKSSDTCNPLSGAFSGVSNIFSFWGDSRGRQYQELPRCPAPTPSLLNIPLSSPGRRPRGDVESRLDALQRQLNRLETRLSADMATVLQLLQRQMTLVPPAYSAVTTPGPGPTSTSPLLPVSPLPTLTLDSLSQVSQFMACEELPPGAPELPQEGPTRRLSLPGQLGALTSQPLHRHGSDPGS

[4] = Inhibition of HCV genotype 1b NK5.1 NS5A in infected human Huh 7.5.1 cells assessed as reduction in viral RNA replication incubated for 3 days by luciferase reporter gene assay; set-up: species or system Hepatitis C virus subtype 1b; details: Hepatitis C virus, NK5.1, Huh-7.5.1, 72 h
Outline: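 Genotype 1b replicon cells (Huh 7.5.1 carrying NK5.1-Gluc) were cultured 16 h, then given serially diluted compounds for 3 days. Culture media were collected and luciferase activity measured and normalised to mock-treated cells to derive EC50. Cells were maintained in DMEM with 10% heat-inactivated FBS and antibiotics at 37°C, 6.0% CO₂.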

[5] = Cmax in rat at 10 mg/kg, po; assay type: ADME, organism-based; set-up: dose 10 mg/kg, route oral; details: in vivo
[6] = tested on: Salmonella typhimurium; experiment: Mutagenicity in Salmonella typhimurium TA98 assessed as revertant colonies/plate in absence of liver S9 fraction at 1000 ug/plate by Ames test (reference value: 21 +/- 1); assay type: toxicity; details: salmonella enterica subsp. enterica serovar typhimurium
[7] = tested on: Rattus norvegicus; experiment: Half life in rat at 1 mg/kg, iv; assay type: ADME, organism-based; details: in vivo
[8] = Metabolic stability in human plasma assessed as compound remaining at 100 uM after 4 hrs incubation by LC-MS/MS analysis; assay type: ADME, cell-free; details: read-out: Stability
Outline: (§1)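 Test compound (100 µM stock) was added to plasma pre-warmed 5 min at 37°C, mixed by vortex and incubated at 37°C. Samples were taken at 0, 15, 30, 60 and […] and quenched with 2 volumes acetonitrile. After centrifugation at 10,000 rpm for 10 min, the supernatant was analysed by LC-MS/MS. Results are given as % remaining after 4 h; mean ± SD. Enalapril and procaine served as controls.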

[9] = tested on: Hepatitis C virus subtype 1b; experiment: Inhibition of HCV genotype 1b NK5.1 NS5A in infected human Huh 7.5.1 cells assessed as reduction in viral RNA replication by measuring combination index in presence of NS5B inhibitor sofosbuvir at ED90 incubated for 3 days by luciferase reporter gene assay
Outline: (§2)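 Huh 7.5.1 cells carrying the bicistronic genotype 1b replicon NK5.1-Gluc (secreted Gaussia luciferase) plated at 5 x 10⁴ cells/well. After 16 h they were exposed to inhibitor alone or mixed with sofosbuvir at a constant ratio, serially diluted, for 3 days. Luciferase was read and normalised to mock-treated cells. Combination index at ED50/75/90/95 was obtained by the Chou method.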

[10] = Inhibition of HCV genotype 2a JFH5a replicon NS5A in infected human Huh 7.5.1 cells assessed as reduction in viral RNA replication incubated for 3 days by luciferase reporter gene assay; set-up: species or system Hepatitis C virus subtype 2a; details: Hepatitis C virus, Huh-7.5.1, 72 h
Outline: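 Huh 7.5.1 cells were infected with JFH5a-Rluc-ad34 (a JFH1 genotype 2a derivative with adaptive E2/p7 mutations, Renilla luciferase reporter) cell-culture virus for 3 h. They were then cultured in serially diluted compounds for 3 days. Cells were harvested and Renilla luciferase activity measured, normalised to mock-treated cells, to give EC50.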

[11] = Cmax in rat at 1 mg/kg, iv; assay type: ADME, organism-based; set-up: dose 1 mg/kg, route intravenous; details: in vivo
[12] = tested on: Salmonella typhimurium; experiment: Mutagenicity in Salmonella typhimurium TA100 assessed as revertant colonies/plate in presence of liver S9 fraction at 1000 ug/plate by Ames test (reference value: 129 +/- 3); assay type: toxicity; details: salmonella enterica subsp. enterica serovar typhimurium
[13] = tested on: Salmonella typhimurium; experiment: Mutagenicity in Salmonella typhimurium TA100 assessed as revertant colonies/plate in absence of liver S9 fraction at 1000 ug/plate by Ames test (reference value: 125 +/- 9); assay type: toxicity; details: salmonella enterica subsp. enterica serovar typhimurium
[14] = tested on: Huh7.5.1; experiment: Cytotoxicity against human Huh7.5.1 cells at 20 uM; assay type: cell-based
[15] = tested on: Hepatitis C virus subtype 1b; experiment: Inhibition of HCV genotype 1b NK5.1 NS5A in infected human Huh 7.5.1 cells assessed as reduction in viral RNA replication by measuring combination index in presence of NS5B inhibitor sofosbuvir at ED95 incubated for 3 days by luciferase reporter gene assay; outline: as §2
[16] = tested on: Hepatitis C virus subtype 1b; experiment: Inhibition of HCV genotype 1b NK5.1 NS5A in infected human Huh 7.5.1 cells assessed as reduction in viral RNA replication by measuring combination index in presence of NS5B inhibitor sofosbuvir at ED50 incubated for 3 days by luciferase reporter gene assay; outline: as §2
[17] = Metabolic stability in rat plasma assessed as compound remaining at 100 uM after 4 hrs incubation by LC-MS/MS analysis; assay type: ADME, cell-free; details: read-out: Stability; outline: as §1
[18] = Oral bioavailability in rat at 10 mg/kg; assay type: ADME, organism-based; details: in vivo
[19] = tested on: Hepatitis C virus subtype 1b; experiment: Inhibition of HCV genotype 1b NK5.1 NS5A in infected human Huh 7.5.1 cells assessed as reduction in viral RNA replication by measuring combination index in presence of NS5B inhibitor sofosbuvir at ED75 incubated for 3 days by luciferase reporter gene assay; outline: as §2
[20] = tested on: Salmonella typhimurium; experiment: Mutagenicity in Salmonella typhimurium TA100 assessed as revertant colonies/plate in absence of liver S9 fraction at 5000 ug/plate by Ames test (reference value: 7 +/- 2 ); assay type: toxicity; details: salmonella enterica subsp. enterica serovar typhimurium
[21] = tested on: Salmonella typhimurium; experiment: Mutagenicity in Salmonella typhimurium TA98 assessed as revertant colonies/plate in presence of liver S9 fraction at 5000 ug/plate by Ames test (reference value: 1); assay type: toxicity; details: salmonella enterica subsp. enterica serovar typhimurium
[22] = tested on: Salmonella typhimurium; experiment: Mutagenicity in Salmonella typhimurium TA100 assessed as revertant colonies/plate in presence of liver S9 fraction at 5000 ug/plate by Ames test (reference value: 5 +/- 2 ); assay type: toxicity; details: salmonella enterica subsp. enterica serovar typhimurium
[23] = tested on: Salmonella typhimurium; experiment: Mutagenicity in Salmonella typhimurium TA98 assessed as revertant colonies/plate in absence of liver S9 fraction at 5000 ug/plate by Ames test (reference value: 1); assay type: toxicity; details: salmonella enterica subsp. enterica serovar typhimurium
[24] = tested on: Salmonella typhimurium; experiment: Mutagenicity in Salmonella typhimurium TA98 assessed as revertant colonies/plate in absence of liver S9 fraction at 1 ug/plate by Ames test (reference value: 21 +/- 1); assay type: toxicity; details: salmonella enterica subsp. enterica serovar typhimurium

COC(=O)N[C@@H](C(=O)N1CCC[C@H]1C(=O)Nc1cccc(OS(=O)(=O)Oc2cccc(NC(=O)[C@@H]3CCCN3C(=O)[C@H](NC(=O)OC)c3ccccc3)c2)c1)c1ccccc1 gave a half-life [1] of 1.6 h, an Activity [2] of 29 and an inhibition at 10 µM [3] of 2.73%. It also gave a pEC50 [4] of 10.70, a Cmax [5] of 14 ng/mL and an Activity [6] of 26. It also gave a t1/2 [7] of 0.51 h, a remaining at 4 h, 100 µM [8] of 86.3% and a CI [9] of 0.949. For the same compound, the pEC50 [10] was 10.70, the Cmax [11] was 1960 ng/mL and the Activity [12] was 130. It also gave an Activity [13] of 126, an Activity [14] greater than 30 µM and a CI [15] of 0.977. For the same compound, the CI [16] was 0.872, the remaining at 4 h, 100 µM [17] was 76.7% and the bioavailability [18] was 0.54%. For the same compound, the CI [19] was 0.909.

In the case of Nc1ccc(OS(=O)(=O)Oc2ccc(N)cc2)cc1, the Activity [20] was 10, the Activity [21] was 1 and the Activity [22] was 8. It also gave an Activity [23] of 1.

For COC(=O)N[C@@H](C(=O)N1CCC[C@H]1C(=O)Nc1ccc(S(=O)(=O)c2ccc(NC(=O)[C@@H]3CCCN3C(=O)[C@H](NC(=O)OC)C(C)C)cc2)cc1)C(C)C, the pEC50 [4] was less than 4.00 and the Activity [14] was greater than 30 µM.

Compound COC(=O)N[C@H](C(=O)N1CCC[C@H]1C(=O)Nc1cccc(OS(=O)(=O)Oc2cccc(NC(=O)[C@@H]3CCCN3C(=O)[C@@H](NC(=O)OC)C(C)(C)C)c2)c1)C(C)(C)C has a pEC50 [4] of 10.11, a pEC50 [10] of 9.03 and an Activity [14] greater than 30 µM.

In the case of O=[N+]([O-])c1ccc2c(c1)Cc1ccccc1-2 [2-NITROFLUORENE], the Activity [24] was 183.

In the case of COC(=O)N[C@@H](C(=O)N1CCC[C@H]1C(=O)Nc1ccc(OS(=O)(=O)Oc2ccc(NC(=O)[C@@H]3CCCN3C(=O)[C@H](NC(=O)OC)C(C)C)cc2)cc1)C(C)C, the pEC50 [4] was 6.24 and the Activity [14] was greater than 30 µM.

Work on COC(=O)N[C@@H](C(=O)N1CCC[C@H]1c1ncc(-c2ccc(OS(=O)(=O)Oc3ccc(-c4cnc([C@@H]5CCCN5C(=O)[C@H](NC(=O)OC)C(C)C)[nH]4)cc3)cc2)[nH]1)C(C)C yielded a pEC50 [4] of 6.38, a pEC50 [10] of 6.37 and an Activity [14] greater than 30 µM.

CCN(CC)CCOC(=O)c1ccc(N)cc1 [PROCAINE] gave a remaining at 4 h, 100 µM [8] of 0.003%.

Work on COC(=O)N[C@@H](C(=O)N1CCC[C@H]1C(=O)Nc1ccc(S(=O)(=O)c2ccc(NC(=O)[C@@H]3CCCN3C(=O)[C@H](NC(=O)OC)c3ccccc3)cc2)cc1)c1ccccc1 yielded a pEC50 [4] of 7.44 and an Activity [14] greater than 30 µM.

In the case of COC(=O)N[C@@H](C(=O)N1CCC[C@H]1C(=O)Nc1cccc(OS(=O)(=O)Oc2cccc(NC(=O)[C@@H]3CCCN3C(=O)[C@H](NC(=O)OC)c3ccccc3)c2C)c1C)c1ccccc1, the pEC50 [4] was 7.64 and the Activity [14] was greater than 30 µM.

For COC(=O)N[C@@H](C(=O)N1CCC[C@H]1C(=O)Nc1ccc(C)c(OS(=O)(=O)Oc2cc(NC(=O)[C@@H]3CCCN3C(=O)[C@H](NC(=O)OC)c3ccccc3)ccc2C)c1)c1ccccc1, the pEC50 [4] was 9.96, the pEC50 [10] was 8.65 and the Activity [14] was greater than 30 µM.

COC(=O)N[C@H](C(=O)N1CCC[C@H]1c1ncc(-c2cccc(OS(=O)(=O)Oc3cccc(-c4cnc([C@@H]5CCCN5C(=O)[C@@H](NC(=O)OC)C(C)(C)C)[nH]4)c3)c2)[nH]1)C(C)(C)C gave a pEC50 [4] of 7.43 and an Activity [14] greater than 30 µM.

COC(=O)N[C@@H](C(=O)N1CCC[C@H]1C(=O)Nc1ccc(OS(=O)(=O)Oc2ccc(NC(=O)[C@@H]3CCCN3C(=O)[C@H](NC(=O)OC)c3ccccc3)cc2)cc1)c1ccccc1 gave a pEC50 [4] of 11.00 and an Activity [14] greater than 30 µM.

With COC(=O)N[C@H](C(=O)N1CCC[C@H]1C(=O)Nc1ccc(S(=O)(=O)c2ccc(NC(=O)[C@@H]3CCCN3C(=O)[C@@H](NC(=O)OC)C(C)C)cc2)cc1)C(C)C the pEC50 [4] was less than 4.00 and the Activity [14] was greater than 30 µM.

Compound COC(=O)N[C@H](C(=O)N1CCC[C@H]1c1ncc(-c2ccc(OS(=O)(=O)Oc3ccc(-c4cnc([C@@H]5CCCN5C(=O)[C@@H](NC(=O)OC)C(C)C)[nH]4)cc3)cc2)[nH]1)C(C)C has a pEC50 [4] of 8.37 and an Activity [14] greater than 30 µM.

In the case of COC(=O)N[C@@H](C(=O)N1CCC[C@H]1c1ncc(-c2cccc(OS(=O)(=O)Oc3cccc(-c4cnc([C@@H]5CCCN5C(=O)[C@H](NC(=O)OC)c5ccccc5)[nH]4)c3)c2)[nH]1)c1ccccc1, the pEC50 [4] was 9.44, the pEC50 [10] was 8.00 and the Activity [14] was greater than 30 µM.

Work on COC(=O)N[C@@H](C(=O)N1CCC[C@H]1c1ncc(-c2ccc(OS(=O)(=O)Oc3ccc(-c4cnc([C@@H]5CCCN5C(=O)[C@H](NC(=O)OC)c5ccccc5)[nH]4)cc3)cc2)[nH]1)c1ccccc1 yielded a pEC50 [4] of 9.57, a pEC50 [10] of 9.83 and an Activity [14] greater than 30 µM.

Work on COC(=O)N[C@H](C(=O)N1CCC[C@H]1c1ncc(-c2cccc(OS(=O)(=O)Oc3cccc(-c4cnc([C@@H]5CCCN5C(=O)[C@@H](NC(=O)OC)C(C)C)[nH]4)c3)c2)[nH]1)C(C)C yielded a half-life [1] of 2.25 h, an Activity [2] of 29 and an inhibition at 10 µM [3] of 18.7%. The pEC50 [4] was 10.49, the Cmax [5] was 17 ng/mL and the Activity [6] was 28. It also gave a t1/2 [7] of 0.92 h, a remaining at 4 h, 100 µM [8] of 92.6% and a CI [9] of 1.16. For the same compound, the pEC50 [10] was 9.05, the Cmax [11] was 1680 ng/mL and the Activity [12] was 110. It also gave an Activity [13] of 125, an Activity [14] greater than 30 µM and a CI [15] of 1.25. The CI [16] was 0.98, the remaining at 4 h, 100 µM [17] was 87.2% and the bioavailability [18] was 0.74%. It also gave a CI [19] of 1.06.

Work on CCOC(=O)[C@H](CCc1ccccc1)N[C@@H](C)C(=O)N1CCC[C@H]1C(=O)O yielded a remaining at 4 h, 100 µM [17] of 0.032%.
